According to article PMC11390321 (Cancer chemotherapy and pharmacology, 2024):
Like-named read-outs stand apart in the source and are kept apart here.

Tests used:
[1] = type: in vivo, BALB/c mice; settings: for clearance: CL
[2] = Plasma protein binding by rapid equilibrium dialysis; type: in vitro ADME; settings: BALB/c, mouse
In short: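 Rapid equilibrium dialysis: freshly spiked BALB/c mouse plasma against PBS, 37 °C for 24 h. Test compound at 300–100,000 ng/mL with <0.1% final organic solvent, triplicate. Fraction unbound in plasma determined from chamber concentrations.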

[3] = test system: breast cancer resistance protein (Bcrp/Abcg2); settings: on the BBB; cited from earlier work
[4] = clinical; cited from earlier work
[5] = BALB/c, mouse, bone marrow, iv, 20 mg/kg
[6] = BALB/c, mouse, brain, iv, 20 mg/kg
[7] = BALB/c, mouse, draining lymph node, iv, 20 mg/kg
[8] = BALB/c, mouse, esophagus, iv, 20 mg/kg
[9] = BALB/c, mouse, fat, iv, 20 mg/kg
[10] = BALB/c, mouse, heart, iv, 20 mg/kg
[11] = BALB/c, mouse, kidney, iv, 20 mg/kg
[12] = BALB/c, mouse, liver, iv, 20 mg/kg
[13] = BALB/c, mouse, lung, iv, 20 mg/kg
[14] = BALB/c, mouse, non-draining lymph node, iv, 20 mg/kg
[15] = BALB/c, mouse, plasma, iv, 20 mg/kg
[16] = BALB/c, mouse, red blood cells (RBC), iv, 20 mg/kg
[17] = BALB/c, mouse, skeletal muscle, iv, 20 mg/kg
[18] = BALB/c, mouse, small intestine, iv, 20 mg/kg
[19] = BALB/c, mouse, spinal cord, iv, 20 mg/kg
[20] = BALB/c, mouse, spleen, iv, 20 mg/kg
[21] = BALB/c, mouse, thymus, iv, 20 mg/kg
[22] = BALB/c, mouse, tumor (CT26), iv, 20 mg/kg
[23] = plasma, 20 mg/kg IV-ext, tumor-bearing mice
[24] = unchanged drug, 20 mg/kg IV-ext, tumor-bearing mice

CNCc1ccc(-c2cc(-c3nc(-c4ccc(S(=O)(=O)C(C)C)cc4)cnc3N)on2)cc1 [berzosertib]
AUC(0-inf) [1, 5]: 1110 µg·h/mL
Cmax [1, 5]: 164000 ng/mL
Kp [1, 5]: 74.5
Tmax [1, 5]: 60 min
AUC(0-t) ([1]; BALB/c, mouse, bone marrow, iv, 20 mg/kg, AUC0-t, 20 mg/kg IV, 0–1440 min): 1060 µg·h/mL
AUC(0-inf) [1, 6]: 4.52 µg·h/mL
Cmax [1, 6]: 627 ng/mL
Kp [1, 6]: 0.297
Tmax [1, 6]: 15 min
AUC(0-t) ([1]; BALB/c, mouse, brain, iv, 20 mg/kg, AUC0-t, 20 mg/kg IV, 0–1440 min): 4.23 µg·h/mL
AUC(0-inf) [1, 7]: 87 µg·h/mL
Cmax [1, 7]: 12900 ng/mL
Kp [1, 7]: 5.7
Tmax [1, 7]: 60 min
AUC(0-t) ([1]; BALB/c, mouse, draining lymph node, iv, 20 mg/kg, AUC0-t, 20 mg/kg IV, 0–1440 min): 80.3 µg·h/mL
AUC(0-inf) [1, 8]: 46.7 µg·h/mL
Cmax [1, 8]: 12100 ng/mL
Kp [1, 8]: 3.07
Tmax [1, 8]: 30 min
AUC(0-t) ([1]; BALB/c, mouse, esophagus, iv, 20 mg/kg, AUC0-t, 20 mg/kg IV, 0–1440 min): 43.6 µg·h/mL
AUC(0-inf) [1, 9]: 25.2 µg·h/mL
Cmax [1, 9]: 4280 ng/mL
Kp [1, 9]: 1.59
Tmax [1, 9]: 5 min
AUC(0-t) ([1]; BALB/c, mouse, fat, iv, 20 mg/kg, AUC0-t, 20 mg/kg IV, 0–1440 min): 22.6 µg·h/mL
AUC(0-inf) [1, 10]: 86.5 µg·h/mL
Cmax [1, 10]: 31600 ng/mL
Kp [1, 10]: 5.64
Tmax [1, 10]: 5 min
AUC(0-t) ([1]; BALB/c, mouse, heart, iv, 20 mg/kg, AUC0-t, 20 mg/kg IV, 0–1440 min): 81.2 µg·h/mL
AUC(0-inf) [1, 11]: 873 µg·h/mL
Cmax [1, 11]: 117000 ng/mL
Kp [1, 11]: 57.7
Tmax [1, 11]: 5 min
AUC(0-t) ([1]; BALB/c, mouse, kidney, iv, 20 mg/kg, AUC0-t, 20 mg/kg IV, 0–1440 min): 821 µg·h/mL
AUC(0-inf) [1, 12]: 387 µg·h/mL
Cmax [1, 12]: 79800 ng/mL
Kp [1, 12]: 25.5
Tmax [1, 12]: 5 min
AUC(0-t) ([1]; BALB/c, mouse, liver, iv, 20 mg/kg, AUC0-t, 20 mg/kg IV, 0–1440 min): 363 µg·h/mL
AUC(0-inf) [1, 13]: 216 µg·h/mL
Cmax [1, 13]: 45200 ng/mL
Kp [1, 13]: 13.9
Tmax [1, 13]: 5 min
AUC(0-t) ([1]; BALB/c, mouse, lung, iv, 20 mg/kg, AUC0-t, 20 mg/kg IV, 0–1440 min): 198 µg·h/mL
AUC(0-inf) [1, 14]: 116 µg·h/mL
Cmax [1, 14]: 20700 ng/mL
Kp [1, 14]: 7.79
Tmax [1, 14]: 30 min
AUC(0-t) ([1]; BALB/c, mouse, non-draining lymph node, iv, 20 mg/kg, AUC0-t, 20 mg/kg IV, 0–1440 min): 111 µg·h/mL
AUC(0-inf) [1, 15]: 15.1 µg·h/mL
Cmax [1, 15]: 13300 ng/mL
Kp [1, 15]: 1
Tmax [1, 15]: 5 min
Vd [1, 15]: 11.7 L/kg
half-life [1, 15]: 367 min
AUC(0-t) ([1]; BALB/c, mouse, plasma, iv, 20 mg/kg, AUC0-t, 20 mg/kg IV-ext, tumor-bearing mice): 14.2 µg·h/mL
AUC(0-t) ([1]; BALB/c, mouse, plasma, iv, 20 mg/kg, AUC0-t, 20 mg/kg IV, 0–1440 min): 14.2 µg·h/mL
AUC(0-t) ([1]; BALB/c, mouse, plasma, iv, 20 mg/kg, AUC0–360, plasma, 20 mg/kg IV-ext, tumor-bearing mice): 9.85 µg·h/mL
clearance ([1]; BALB/c, mouse, plasma, iv, 20 mg/kg, calculated using AUC0-∞, 20 mg/kg IV-ext, tumor-bearing mice): 22.1 mL/min/kg
clearance ([1]; BALB/c, mouse, plasma, iv, 20 mg/kg, calculated using AUC0–360, 20 mg/kg IV-ext, tumor-bearing mice): 33.8 mL/min/kg
AUC(0-inf) [1, 16]: 5.87 µg·h/mL
Cmax [1, 16]: 1690 ng/mL
Kp [1, 16]: 0.389
Tmax [1, 16]: 5 min
AUC(0-t) ([1]; BALB/c, mouse, red blood cells (RBC), iv, 20 mg/kg, AUC0-t, RBC, 20 mg/kg IV, 0–1440 min): 5.53 µg·h/mL
AUC(0-inf) [1, 17]: 41.7 µg·h/mL
Cmax [1, 17]: 9950 ng/mL
Kp [1, 17]: 2.77
Tmax [1, 17]: 15 min
AUC(0-t) ([1]; BALB/c, mouse, skeletal muscle, iv, 20 mg/kg, AUC0-t, Sk. Muscle, 20 mg/kg IV, 0–1440 min): 39.4 µg·h/mL
AUC(0-inf) [1, 18]: 209 µg·h/mL
Cmax [1, 18]: 31300 ng/mL
Kp [1, 18]: 12.7
Tmax [1, 18]: 15 min
AUC(0-t) ([1]; BALB/c, mouse, small intestine, iv, 20 mg/kg, AUC0-t, 20 mg/kg IV, 0–1440 min): 181 µg·h/mL
AUC(0-inf) [1, 19]: 2.15 µg·h/mL
Cmax [1, 19]: 307 ng/mL
Kp [1, 19]: 0.14
Tmax [1, 19]: 15 min
AUC(0-t) ([1]; BALB/c, mouse, spinal cord, iv, 20 mg/kg, AUC0-t, 20 mg/kg IV, 0–1440 min): 2 µg·h/mL
AUC(0-inf) [1, 20]: 306 µg·h/mL
Cmax [1, 20]: 39000 ng/mL
Kp [1, 20]: 20.6
Tmax [1, 20]: 120 min
AUC(0-t) ([1]; BALB/c, mouse, spleen, iv, 20 mg/kg, AUC0-t, 20 mg/kg IV, 0–1440 min): 293 µg·h/mL
AUC(0-inf) [1, 21]: 92.9 µg·h/mL
Cmax [1, 21]: 13500 ng/mL
Kp [1, 21]: 5.94
Tmax [1, 21]: 30 min
AUC(0-t) ([1]; BALB/c, mouse, thymus, iv, 20 mg/kg, AUC0-t, 20 mg/kg IV, 0–1440 min): 84.5 µg·h/mL
Kp ([1]; BALB/c, mouse, tumor (CT26), intravenous, 20 mg/kg): 8.68
AUC(0-inf) [1, 22]: 140 µg·h/mL
Cmax [1, 22]: 13100 ng/mL
Tmax [1, 22]: 60 min
AUC(0-t) ([1]; BALB/c, mouse, tumor (CT26), iv, 20 mg/kg, AUC0-t, 20 mg/kg IV, 0–1440 min): 124 µg·h/mL
Cmax ([1]; Plasma, 20 mg/kg IV, observed, mean (SD)): 13.3 (4.91) μg/mL
AUC0-∞ ([1]; plasma, 20 mg/kg IV): 906 µg·min/mL
Tmax ([1]; plasma, 20 mg/kg IV): 5 min
AUC0-t/dose [1, 23]: 42.7
AUC0-∞ /dose [1, 23]: 45.3
AUC0–360/dose [1, 23]: 29.6
AUCextrap [1, 23]: 5.75%
Tlast [1, 23]: 1440 min
0–24 h feces [1, 24]: 4.13 % dose
0–24 h urine [1, 24]: 48.4 % dose
fraction unbound at 24 h, 300 ng/mL [2]: 0.028
fraction unbound at 24 h, 100000 ng/mL [2]: 0.0427
efflux transporter substrate [3]: substrate
clinically associated toxicities [4]: bone marrow toxicities including neutropenia, thrombocytopenia, leukocytopenia, lymphocytopenia, and anemia
